Experimental data gathered from unrelated publications.
Each line is one published result; the experiments were not run side by side.
Action: inhibitor
rep methyltransferase: Replicase polyprotein 1ab, methyltransferase (rep, Severe acute respiratory syndrome coronavirus 2, UniProt P0DTD1)
rep main protease: Replicase polyprotein 1ab, main protease (rep, Severe acute respiratory syndrome coronavirus 2, UniProt P0DTD1)
rep papain-like protease: Replicase polyprotein 1ab, papain-like protease (rep, Severe acute respiratory syndrome coronavirus 2, UniProt P0DTD1)

Structure (SMILES) | target | observed | technique | pH | IC50 [µM]
CNC(=O)c1c(NC(=O)c2sc(=S)n(-c3ccc(C)cc3)c2N)sc2c1CCCC2 | rep methyltransferase | enzyme activity |  |  | 35.7
CCOc1nc2cccc(C(=O)O)c2n1Cc1ccc(-c2ccccc2-c2nnn[nH]2)cc1 | rep main protease | enzyme activity in cells |  |  | > 60
COc1nc2ccc(Br)cc2cc1[C@@H](c1ccccc1)[C@@](O)(CCN(C)C)c1cccc2ccccc12 | rep main protease | enzyme activity |  |  | 7.67
Cc1c(O)cccc1C(=O)N[C@@H](CSc1ccccc1)[C@H](O)CN1C[C@H]2CCCC[C@H]2C[C@H]1C(=O)NC(C)(C)C | rep main protease | enzyme activity |  |  | > 240
CC(=O)O/N=C1/C(=O)N(Cc2cc(Cl)ccc2Cl)c2ccc(Cl)cc21 | rep main protease | enzyme activity |  |  | 17.9
O=C1c2ccccc2NC(c2cc(Cl)ccc2O)N1N=Cc1cc(Cl)ccc1O (centres unmarked) | rep main protease | enzyme activity in cells |  |  | 10
CCOc1ccc(Nc2nc(-c3c(C)nc4ccccn34)cs2)cc1 | rep main protease | enzyme activity |  |  | 5.05
O=C(NC[C@@H]1c2ccccc2CCN1C(=O)/C=C/c1cn[nH]c1)c1cncc2ccc(F)cc12 | rep main protease | enzyme activity |  |  | 18.7
CCOc1nc2cccc(C(=O)OC(C)OC(=O)OC3CCCCC3)c2n1Cc1ccc(-c2ccccc2-c2nn[nH]n2)cc1 (centres unmarked) | rep methyltransferase | enzyme activity |  |  | 30
O=c1[nH]nc(Sc2ncc([N+](=O)[O-])s2)n1-c1ccc2c(c1)OCCO2 | rep main protease | enzyme activity |  |  | 0.3
CC(C)[C@H](NC(=O)[C@H](CCCNC(=N)N)NC(=O)N[C@@H](Cc1ccccc1)C(=O)O)C(=O)N[C@H](C=O)CCCNC(=N)N | rep main protease | enzyme activity | FRET |  | 48.6
CC(C)c1nc(CN(C)C(=O)N[C@@H](CCN2CCOCC2)C(=O)N[C@H](CC[C@H](Cc2ccccc2)NC(=O)OCc2cncs2)Cc2ccccc2)cs1 | rep main protease | enzyme activity | luciferase |  | > 240
CN1CCN(C(=O)c2ccc(-c3ccc4c(C=O)c(O)ccc4c3)s2)CC1 | rep main protease | enzyme activity |  |  | 1.3
O=C(C1=C(O)C(=O)N(c2nc3ccc(F)cc3s2)C1c1cccc(F)c1)c1cccs1 (centres unmarked) | rep methyltransferase | enzyme activity |  |  | 109
Cc1ccc(-c2nc(N3CCOCC3)s[n+]2-c2ccccc2)cc1 | rep main protease | enzyme activity |  |  | 0.353
O=c1oc2c(O)c(O)cc3c(=O)oc4c(O)c(O)cc1c4c23 | rep methyltransferase | enzyme activity |  |  | 22.9
COc1cc(C[C@@H](C)[C@@H](C)Cc2ccc(O)c(OC)c2)ccc1O | rep main protease | enzyme activity | FRET |  | 4.12
Cc1cc(/C=C/c2ccc3cc(N(C)C)ccc3[n+]2C)c(C)n1-c1ccccc1 | rep methyltransferase | enzyme activity |  |  | 43.4

Structure (SMILES) | target | observed | technique | pH | IC50 [µM]
CC(=O)N[C@@H](CS)C(=O)O | rep papain-like protease | enzyme activity |  |  | > 150
C[C@H]1[C@H](OC(=O)CCC(=O)O)O[C@@H]2O[C@@]3(C)CC[C@H]4[C@H](C)CC[C@@H]1[C@@]24OO3 | rep main protease | enzyme activity in cells |  |  | 2.41
CCOC(=O)c1c(NC(=O)c2cc3ccccc3o2)sc(C)c1C | rep methyltransferase | enzyme activity |  |  | 27.9
NC(Cc1cc(O)c(O)cc1O)C(=O)O (racemic) | rep main protease | enzyme activity |  |  | > 20
O=C(Cn1nnc2ccccc21)Nc1ccccc1N1CCc2sccc2C1 | rep main protease | enzyme activity |  |  | > 100
COC(=O)N[C@H](C(=O)N[C@@H](Cc1ccccc1)[C@@H](O)CN(Cc1ccc(-c2ccccn2)cc1)NC(=O)[C@@H](NC(=O)OC)C(C)(C)C)C(C)(C)C | rep main protease | enzyme activity | luciferase |  | > 240
O=C1C(Cl)=C(Cl)C(=O)C(Cl)=C1Cl | rep main protease | enzyme activity |  |  | 0.18
Cc1cccc2c3c(ccc12)C1=C(C(=O)C3=O)[C@@H](C)CO1 | rep papain-like protease | enzyme activity | FRET | pH 7.5 | 33
COC(=O)c1c(NC(=O)c2cc3ccccc3o2)sc(C)c1C | rep methyltransferase | enzyme activity |  |  | 22.8
O=C(Oc1cncc(Cl)c1)c1cc2c(Cl)cc(Cl)cc2[nH]1 | rep main protease | enzyme activity |  |  | 0.0233
CC(C)=CCOc1ccc(/C=C/C(=O)c2ccc(OCC=C(C)C)cc2OCC(=O)O)cc1 | rep methyltransferase | enzyme activity |  |  | 37.6
CN(CCCN1c2ccccc2CCc2ccccc21)CC(=O)c1ccc(Cl)cc1 | rep main protease | enzyme activity |  |  | 11.4
COc1cc(Br)cc(C=NN2C(=O)c3ccccc3NC2c2cc(Br)cc(OC)c2O)c1O (centres unmarked) | rep main protease | enzyme activity in cells |  |  | > 40
Cc1cccc(C)c1OCC(=O)N[C@@H](Cc1ccccc1)[C@@H](O)C[C@H](Cc1ccccc1)NC(=O)[C@H](C(C)C)N1CCCNC1=O | rep main protease | enzyme activity | luciferase |  | > 240
CN(C(=O)[C@H](Cc1ccccc1)NC(=O)OCc1ccccc1)N(C#N)CCC(N)=O | rep main protease | enzyme activity |  |  | 2.33
O=c1c2ccccc2[se]n1-c1cccc2cccnc12 | rep main protease | enzyme activity | FRET |  | 2.6
[2H]C([2H])([2H])n1ncc2cc(/N=c3\[nH]c(=O)n(Cc4ncn(C)n4)c(=O)n3Cc3cc(F)c(F)cc3F)c(Cl)cc21 | rep main protease | enzyme activity | FRET |  | 3.53
